# Shown are actives, neighbours in structure and some others; about 9.6% of the full set was active somewhere.
# MT stabilizer: microtubule stabilizers in HeLa cells, primary screen, imaging, high-content imaging; HeLa tubulin immunostaining HCS, 24 h; share of cells brighter than vehicle mean+2SD; % tubulin-high responders, % at 10 µM; 200,000 compounds, 0.83% hits;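 active means plate Z-score above 3 for both tubulin-high and condensed-nucleus cell shares, with cell loss under 80%, at 10 µM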;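 further: anti alpha tubulin signal scored within the nucleus-defined area of each cell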
# Ba/F3 V617F tox: reduced viability of JAK2V617F-dependent Ba/F3 cells, primary screen, JAK2V617F inhibitor project, cell-based, Ba/F3 EpoR-JAK2V617F, luminescence; ATP luminescence; inhibition, % at 5.6 µM; 220,000 compounds, 1.1% hits;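 active means inhibition above the campaign mean plus 3 SD over all tested compounds, cut at about 24% in these data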;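 further: cytokine-independent growth of Ba/F3 cells driven by EpoR plus mutant JAK2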
# L major viab: Leishmania major promastigote growth inhibition, primary screen. inhibition, % at 10 µM. 200,000 compounds, 9% hits. Leishmania major promastigotes, resazurin fluorescence viability; in the data active means inhibition above about 50%;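 further: promastigotes grown with compound for 44 hours at 28 °C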
# bCat nuc transl: modulators of beta-catenin nuclear translocation, primary screen, imaging, HeLa cells, immunofluorescence, high-content | nuclear translocation activity, % at 5 µM | 190,000 compounds, 0.3% hits;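 active means nuclear translocation activity above 50% at 5 µM, with a well cell count of 50 or more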;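 further: per-cell ratio of nuclear to cytoplasmic median beta-catenin stain intensity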
#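 Test system: human HeLa cell line; Doses: 5 µM primary, 0.02–20 µM confirmation; Incubation: 24 h compound exposure, 37°C; Detection: beta-catenin immunofluorescence imaging with DAPI; Read-out: beta-catenin nuclear/cytoplasmic ratio, % activation.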
# APP 5UTR inh: inhibitors of APP translation via 5'UTR reporter, primary screen, APP 5'UTR luciferase, SH-SY5Y cells. 190,000 compounds, 0.82% hits. inhibition, % at 2 µM. SH-SY5Y APP 5'UTR-luciferase reporter, luminescence;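 active means inhibition above a set limit, derived from the sample mean plus 3 SD, cut at about 45% in these data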
# BaF3 parental: parental Ba/F3 cell viability inhibition, counter-screen for JAK2V617F inhibitor project, murine pro-B, CellTiter-Glo luminescence; CellTiter-Glo ATP luminescence; inhibition, % at 5.6 µM; 220,000 compounds, 1.1% hits;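 active means inhibition above a per-campaign cutoff, the mean inhibition of all tested compounds plus 3 SD, cut at about 27% in these data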
# Hits are given with their value; - = inactive; . = no result shown.
SMILES,MT stabilizer,Ba/F3 V617F tox,L major viab,bCat nuc transl,APP 5UTR inh,BaF3 parental
O=C(COC(=O)CCC(=O)c1ccc(Cl)cc1)NCc1ccco1,-,-,-,-,-,-
COc1ccc(/C=C2\SC(=O)N(CCC(=O)Nc3ccccc3)C2=O)cc1OC,-,-,53,-,-,-
Cc1nc(N2CCC(C)CC2)c2oc3ccccc3c2n1,24.1,-,-,-,-,-
COc1ccc(-n2c(SCC(=O)Nc3sc4c(c3C#N)CCCC4)nnc2-c2ccccc2OC)cc1,-,-,-,-,-,-
Cc1ccc2sc(N(CCCN(C)C)C(=O)c3nc4ccccc4s3)nc2c1C,-,-,-,-,-,-
Cc1c(C(=O)N/N=C/c2ccc(N(C)C)cc2)[nH]c2ccc(Cl)cc12,-,-,-,-,90,-
O=C(O)CCNc1nc(-c2ccccc2)nc2ccccc12,-,-,-,-,-,-
O=C(N/N=C/c1ccc(Cl)cc1)c1n[nH]c2c1CCCC2,.,75,.,100,.,71
COCCCN(CC(=O)O)S(=O)(=O)c1cccc(Cl)c1,-,-,-,-,-,-
COc1ccccc1/C=C/CN1CCN(Cc2ccc(F)cc2)C(CCO)C1 (centres undefined),-,-,83,-,-,-
Cc1nc(SCC(=O)Nc2nc3ccccc3s2)c(C#N)c(C)c1C,-,-,-,-,64.1,-
COc1cc(OC)c(C(=O)NCCCN2CCOCC2)cc1OC,-,-,-,-,-,-
COc1ccc(-c2cc(-c3ccc(OC)cc3)[nH]n2)cc1,-,-,-,-,-,-
O=C(/C=C/c1ccccc1)Nc1ccc(Cl)cn1,25,-,-,-,-,-
CCCCCc1ccc(OCCCC[n+]2ccccc2)c(CCCCC)c1,28,100,101,-,-,81
CCOc1ccc(OCC)c(-c2c(=O)n(OCc3ccccc3C(=O)OC)c3ccccc3[n+]2[O-])c1,-,-,79,-,-,-
CC(C)(C)NC(=O)COc1ccc(CNCc2ccccn2)cc1,-,-,-,-,-,-
COc1ccc(-n2c(SC(C)C(=O)Nc3ncc(Cl)cc3Cl)nc3ccccc32)cc1 (centres undefined),18,69,-,-,-,62
CCC(Cc1ccccc1)NCc1c(C(=O)O)c(C)n(Cc2ccccc2)c1C (centres undefined),-,-,-,-,-,-
Cc1noc(C)c1S(=O)(=O)NCc1ccc2c(c1)OCO2,-,.,-,-,-,.
O=C(NCCCN1CCCC1)c1cc2c(Cl)nc3ccccc3c2s1,-,-,90,-,-,-
O=C(NCC(c1cccnc1)N1CCN(c2ccc(F)cc2)CC1)c1ccc(F)cc1 (centres undefined),-,-,88,.,-,-
CC1=C(C(N)=O)C(c2ccccc2F)NC(=O)N1 (centres undefined),-,-,-,.,-,-
CC1CN(C(=O)C2CCCC2)C(C)CN1C(=O)C1CCCC1 (centres undefined),-,-,-,.,-,-
Cc1cccc(/N=C/c2c(O)ccc3oc4c(c23)CCCC4)n1,-,-,91,-,-,-
SMILES,MT stabilizer,Ba/F3 V617F tox,L major viab,bCat nuc transl,APP 5UTR inh,BaF3 parental
Cc1cc(C(F)(F)F)nn1CC(=O)N1CCOCC1,-,-,-,-,-,-
Clc1cccc(CNCCNCc2cccc(Cl)c2)c1,-,-,75,-,-,-
CCN1CCN(CCCOc2ccc(Cl)cc2Br)CC1,-,-,96.0,-,-,-
Cc1cc(C)c2nc3nc(C)c(C)cc3c(N)c2c1,-,-,100.3,-,-,-
CCCCCn1c(=O)[nH]c2c(c1=O)CCC2,-,-,-,-,-,-
CC1(C)CC(NC(=O)C23CCC(C)(C2Br)C3(C)C)CC(C)(C)N1 (centres undefined),.,-,.,-,.,-
COc1ccccc1/C=C1\CCCC2=C1Nc1nnnn1C2c1ccccc1OC (centres undefined),-,-,78.8,-,-,-
Nc1ccc(Br)cc1-c1nc2ccccc2[nH]c1=O,-,66,-,-,-,100
CN(CC(=O)Nc1ccncc1)S(=O)(=O)c1ccc(Br)cc1,-,-,-,.,-,-
CCCCCCn1c(SCCCC)nc2c1c(=O)[nH]c(=O)n2C,-,-,-,-,-,-
COc1ccc(NC(=O)C2CCN(S(=O)(=O)c3c(C)noc3C)CC2)cc1Cl,-,-,-,-,-,-
O=C(C[n+]1cc(-c2ccc(F)cc2)n2c1CCC2)Nc1nc(-c2ccccc2)cs1,-,-,80.8,-,-,-
Cc1ccc(-n2ncc3c(SCc4ccccn4)ncnc32)c(C)c1,-,-,-,-,-,35
COc1cccc(C(=O)Nc2ncc3c(n2)CC(c2ccc(OC)cc2OC)CC3=O)c1 (centres undefined),-,-,-,73,-,-
NC(=O)c1c(NC(=O)C2CCCO2)sc2c1CCCC2 (centres undefined),-,-,-,-,-,-
CCC(=O)Nc1cc(=O)[nH]c2nc(-c3ccc(Cl)cc3)nn12,.,-,.,-,.,-
CSCC(C)N1CCC(CO)(CCCc2ccccc2)CC1 (centres undefined),-,-,91,-,-,-
CC(=O)Nc1ccc(NC(=O)C(C)OC(=O)C2CC3C=CC2C3)cc1 (centres undefined),-,-,-,-,-,56.7
C=CCN1C(=O)C2(NNc3ccccc3O2)c2ccccc21 (centres undefined),-,-,-,.,-,-
CCOC(=O)C1CCCN(C(=S)Nc2ccc(OC)cc2)C1 (centres undefined),-,-,-,-,-,-
CCC1(C)N=C(c2ccc3c(c2)OCO3)CC(c2ccccc2O)N1 (centres undefined),-,-,95.3,-,-,-
Cc1cccc(NC(=O)CN2C(=O)N/C(=C/c3cc(C)n(-c4cccnc4)c3C)C2=O)c1,-,-,-,-,-,-
Cc1ccc(NC(=S)N(CCCN2CCOCC2)Cc2ccco2)cc1C,-,-,-,-,-,-
CC(C)CCNC(=O)c1cc2c(s1)-c1ccccc1S(=O)(=O)C2,.,-,.,-,.,-
Cc1ccc(SCC2(O)CCN(S(=O)(=O)c3ccc(Cl)cc3)CC2)cc1,-,-,-,-,-,-
O=C1CC(c2ccc(S(=O)(=O)NCc3ccncc3)cc2)CN1 (centres undefined),-,-,-,-,-,-
Fc1ccc(N/N=C2/CC(c3ccccc3)Oc3ccccc32)c(F)c1 (centres undefined),-,-,71.5,.,-,-
COCCNC(=O)NC(=O)COC(=O)c1cccn1C,-,-,-,-,-,-
